The record followed here is ChEMBL document CHEMBL5154684 (J Med Chem, 2022).

For data set [1], the target named is T1, Nuclear factor erythroid 2-related factor 2 (Mus musculus) (UniProt Q60795).
T1 sequence (whole entry): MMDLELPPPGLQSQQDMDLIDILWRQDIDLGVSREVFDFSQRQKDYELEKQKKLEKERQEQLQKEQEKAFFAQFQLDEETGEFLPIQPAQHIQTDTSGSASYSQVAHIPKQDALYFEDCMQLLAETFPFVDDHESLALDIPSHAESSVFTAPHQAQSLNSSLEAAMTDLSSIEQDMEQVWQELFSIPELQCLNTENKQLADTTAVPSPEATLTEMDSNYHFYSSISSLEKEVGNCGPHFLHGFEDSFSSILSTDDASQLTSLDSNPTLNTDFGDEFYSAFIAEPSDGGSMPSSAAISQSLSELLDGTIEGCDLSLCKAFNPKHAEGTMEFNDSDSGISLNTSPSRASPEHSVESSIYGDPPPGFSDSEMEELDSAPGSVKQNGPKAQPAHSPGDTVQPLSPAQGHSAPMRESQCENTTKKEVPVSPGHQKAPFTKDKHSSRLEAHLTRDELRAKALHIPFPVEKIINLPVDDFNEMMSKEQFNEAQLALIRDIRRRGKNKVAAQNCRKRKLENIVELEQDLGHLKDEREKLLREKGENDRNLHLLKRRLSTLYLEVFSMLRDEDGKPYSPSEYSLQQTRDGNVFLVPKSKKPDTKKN
Nature of the data set: Activation of Nrf2 transcriptional activity in KEAP1+/+ mouse embryonic fibroblast cells assessed as increase in HMOX1 mRNA levels at 20 uM by RT-qPCR analysis. The format is cell-based. The following applies: filed as activator, time 4-24 hrs, TDE = time-dependent effect. In short, it runs like this:
(§1)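 Keap1+/+ and Keap1–/– MEFs were grown in DMEM with 10% FBS and treated at 20 μM for 4, 8 and 24 h. HMOX1 and NQO1 mRNA measured by qRT-PCR, normalized to β-actin mRNA. n = 4 ± S.E.M., experiments done twice; two-way ANOVA with Bonferroni post hoc.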

Data set [2] has as its target T2, Nuclear factor erythroid 2-related factor 2 (Homo sapiens) (UniProt Q16236).
T2 sequence (whole entry): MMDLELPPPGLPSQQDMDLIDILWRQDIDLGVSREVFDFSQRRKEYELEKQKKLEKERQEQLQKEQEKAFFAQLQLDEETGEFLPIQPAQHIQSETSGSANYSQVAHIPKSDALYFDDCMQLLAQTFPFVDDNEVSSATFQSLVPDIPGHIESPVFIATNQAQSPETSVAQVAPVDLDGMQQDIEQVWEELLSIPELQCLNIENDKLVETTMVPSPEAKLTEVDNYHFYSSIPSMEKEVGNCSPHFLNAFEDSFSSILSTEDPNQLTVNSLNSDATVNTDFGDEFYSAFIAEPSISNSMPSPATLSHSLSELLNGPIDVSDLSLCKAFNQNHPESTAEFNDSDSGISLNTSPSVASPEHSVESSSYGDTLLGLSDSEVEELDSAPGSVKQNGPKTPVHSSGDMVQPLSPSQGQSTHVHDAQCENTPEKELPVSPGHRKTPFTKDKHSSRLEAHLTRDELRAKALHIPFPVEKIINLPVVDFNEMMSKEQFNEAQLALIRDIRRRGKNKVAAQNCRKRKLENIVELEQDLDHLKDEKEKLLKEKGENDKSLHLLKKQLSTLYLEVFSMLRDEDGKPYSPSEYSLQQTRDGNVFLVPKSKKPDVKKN
Nature of the data set: Activation of Nrf2 transcriptional activity in human SH-SY5Y cells assessed as induction of accumulation of Nrf2 in nucleus at 20 uM incubated for 30 to 240 mins by Immunoblotting analysis. The format is cell-based. Particulars: filed as activator, time 60-240 min, in the assay text read “60 to 240 mins” for “30 to 240 mins”. In a few lines:
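SH-SY5Y cells treated at 20 μM for 1, 2 and 4 h. Cytosolic and nuclear fractions were prepared by hypotonic NP-40 lysis followed by a nuclear extraction buffer. […] Duplicate, at least twice.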
(In general: Immunoblotting shows a protein as a band on a membrane.)

The target in data set [3] is T2, Nuclear factor erythroid 2-related factor 2 (Homo sapiens). As to the kind of experiment: Activation of Nrf2 transcriptional activity in human SH-SY5Y cells assessed as increase in HMOX1 mRNA expression at 20 uM by RT-qPCR analysis. Particulars: filed as activator, time 4-24 hrs, TDE = time-dependent effect. The format is cell-based. In short, it runs like this: (§2)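 SH-SY5Y cells (DMEM/Ham's F12, 10% FBS) were treated at 20 μM for 4, 8 and 24 h. HMOX1 and NQO1 mRNA measured by qRT-PCR, normalized to β-actin mRNA. Mean of n = 4 ± S.E.M., experiments done twice.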

In data set [4] the target is T3, Albumin (Homo sapiens, UniProt P02768). As to the kind of experiment: Binding affinity to human serum albumin assessed as Stern-Volmer quenching constant by Stern-Volmer plot analysis. The format is ADME. The following applies: isolated protein.
Data set [5] concerns the target T2, Nuclear factor erythroid 2-related factor 2 (Homo sapiens). As to the kind of experiment: Induction of Nrf2 signalling pathway in ALS patient derived human lymphoblasts harboring SOD1 mutation assessed as increase in HMOX1 mRNA level at 20 uM measured after 24 hrs by RT-qPCR analysis. The format is cell-based. The following applies: Lymphoblastoid cell, filed as activator. In a few lines:
(§3)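 EBV-immortalized lymphoblastoid lines from controls, sALS and SOD1-ALS patients were grown in RPMI-1640 with 10% FBS. They were seeded at 1 × 10^6 cells/mL, serum-starved 12 h, then treated at 20 μM for 24 h. HMOX1 and NQO1 mRNA measured by qRT-PCR, normalized to β-actin mRNA. n = 6–7 controls, 5–6 sALS, 4 SOD1-ALS, ± S.E.M.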
On the technique in general: Real-time PCR tracks product formation cycle by cycle.

The target is the same in data set [6]. Nature of the data set: Activation of Nrf2 transcriptional activity in human SH-SY5Y cells assessed as increase in NQO1 protein levels at 20 uM incubated for 24 hrs by immunoblot analysis. The format is cell-based. The following applies: filed as activator. In short, it runs like this: (§4)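 SH-SY5Y cells exposed to 20 μM for 4, 8 and 24 h. […] Densitometry normalized to β-actin. Duplicate, at least twice; one-way ANOVA with Tukey post-test.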

For data set [7] the target is unchanged. Nature of the data set: Activation of Nrf2 transcriptional activity in human SH-SY5Y cells assessed as increase in NQO1 mRNA expression at 20 uM by RT-qPCR analysis. Particulars: filed as activator, time 4-24 hrs, TDE = time-dependent effect. The format is cell-based. In a few lines: as §2
Data set [8] deals with T1, Nuclear factor erythroid 2-related factor 2 (Mus musculus). As to the kind of experiment: Activation of Nrf2 transcriptional activity in KEAP1+/+ mouse embryonic fibroblast cells assessed as increase in NQO1 mRNA levels at 20 uM by RT-qPCR analysis. The format is cell-based. Particulars: filed as activator, time 4-24 hrs, TDE = time-dependent effect. In short, it runs like this: as §1

Data set [9] concerns the target T2, Nuclear factor erythroid 2-related factor 2 (Homo sapiens). Nature of the data set: Activation of Nrf2 transcriptional activity in HEK293T cells transfected with TK-Renilla reporter vector and cotransfected with ARE-LUC vector measured after 16 hrs by dual-luciferase reporter gene assay. The format is cell-based. The following applies: filed as activator, dose 6-60 µM, DDE = dose-dependent effect. In a few lines: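 HEK293T cells were seeded and cultured 16 h, then co-transfected by calcium phosphate with 3×ARE-LUC and TK-Renilla. […] Lysates were read by dual-luciferase. Triplicates, at least twice. CD is the concentration that doubles luciferase over basal.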

Data set [10] addresses T1, Nuclear factor erythroid 2-related factor 2 (Mus musculus). As to the kind of experiment: Activation of Nrf2 transcriptional activity in KEAP1-/- mouse embryonic fibroblast cells assessed as increase in HMOX1 mRNA levels at 20 uM measured upto 24 hrs by RT-qPCR analysis. The format is cell-based. The following applies: filed as activator. In a few lines: as §1
For data set [11], the target named is T3, Albumin. As to the kind of experiment: Binding affinity to human serum albumin assessed as association constant by Scatchard equation. The format is ADME. The following applies: isolated protein.
Data set [12] addresses Keap1/Nrf2 (Homo sapiens) (UniProt Q16236+Q14145). As to the kind of experiment: Inhibition of Nrf2 (unknown origin)/KEAP1 (unknown origin) protein-protein interaction by measuring inflection temperature at 100 uM by differential scanning fluorimetry. The format is protein assay.
Data set [13] addresses T2, Nuclear factor erythroid 2-related factor 2 (Homo sapiens). Nature of the data set: Induction of Nrf2 signalling pathway in human lymphoblast assessed as increase in NQO1 mRNA level at 20 uM measured after 24 hrs by RT-qPCR analysis. The format is cell-based. The following applies: Lymphoblastoid cell, filed as activator. In short, it runs like this: as §3
Data set [14] shares this target. As to the kind of experiment: Activation of Nrf2 transcriptional activity in human SH-SY5Y cells assessed as increase in HO-1 protein levels at 20 uM incubated for 24 hrs by immunoblot analysis. The format is cell-based. The following applies: filed as activator. In short, it runs like this: as §4
The target is the same in data set [15]. Nature of the data set: Induction of Nrf2 signalling pathway in human lymphoblast assessed as increase in HMOX1 mRNA level at 20 uM measured after 24 hrs by RT-qPCR analysis. The format is cell-based. Particulars: Lymphoblastoid cell, filed as activator. In short, it runs like this: as §3
The nature of data set [16]: Stability in pooled human liver microsomes assessed as intrinsic clearance at 8 uM in presence of NADPH measured upto 60 mins by HPLC-MS analysis. The format is ADME, Microsome. The following applies: 1 h.
The target of data set [17] is T2, Nuclear factor erythroid 2-related factor 2 (Homo sapiens). As to the kind of experiment: Induction of Nrf2 signalling pathway in ALS patient derived human lymphoblasts harboring SOD1 mutation assessed as increase in NQO1 mRNA level at 20 uM measured after 24 hrs by RT-qPCR analysis. The format is cell-based. Particulars: Lymphoblastoid cell, filed as activator. In short, it runs like this:
as §3

For data set [18] the target is unchanged. Nature of the data set: Induction of Nrf2 signalling pathway in human lymphoblast assessed as increase in HMOX1 protein level at 20 uM measured after 24 hrs by immunoblot analysis. The format is cell-based. Particulars: Lymphoblastoid cell, filed as activator.
For data set [19] the target is unchanged. Nature of the data set: Induction of Nrf2 signalling pathway in ALS patient derived human lymphoblasts harboring SOD1 mutation assessed as increase in NQO1 protein level at 20 uM measured after 24 hrs by immunoblot analysis. The following applies: Lymphoblastoid cell, filed as activator. The format is cell-based.
Data set [20] shares this target. Nature of the data set: Induction of Nrf2 signalling pathway in ALS patient derived human lymphoblasts harboring SOD1 mutation assessed as increase in HMOX1 protein level at 20 uM measured after 24 hrs by immunoblot analysis. The following applies: Lymphoblastoid cell, filed as activator. The format is cell-based.
Data set [21] shares this target. Nature of the data set: Induction of Nrf2 signalling pathway in human lymphoblast assessed as increase in Nrf2 protein level at 20 uM measured after 24 hrs by immunoblot analysis. The format is cell-based. Particulars: Lymphoblastoid cell, filed as activator.
A further data set is filed under the species Homo sapiens. As to the kind of experiment: Selectivity ratio of CD for Nrf2 activation in HEK293T cells to IC50 for inhibition of ROCK2 (unknown origin). The format is cell-based. In short, it runs like this: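 Ratio of CD to ROCK2 IC50. CD is the concentration doubling ARE-luciferase over basal in transfected HEK293T cells after 16 h. […] Reactions were stopped with orthophosphoric acid and captured on P81 filters.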

The target in data set [22] is T2, Nuclear factor erythroid 2-related factor 2 (Homo sapiens). Nature of the data set: Induction of Nrf2 signalling pathway in human lymphoblast assessed as increase in NQO1 protein level at 20 uM measured after 24 hrs by immunoblot analysis. The format is cell-based. The following applies: Lymphoblastoid cell, filed as activator.
Data set [23] deals with Rho-associated protein kinase 2 (Homo sapiens, UniProt O75116). Nature of the data set: Inhibition of ROCK2 (unknown origin) using KEAKEKRQEQIAKRRRLSSLRASTSKSGGSQK-peptide as substrate incubated for 30 mins in presence of [gamma-33P]-ATP.

The source made the active and inactive calls. No cut-off for these calls is given here.

T3 sequence (P02768 whole entry): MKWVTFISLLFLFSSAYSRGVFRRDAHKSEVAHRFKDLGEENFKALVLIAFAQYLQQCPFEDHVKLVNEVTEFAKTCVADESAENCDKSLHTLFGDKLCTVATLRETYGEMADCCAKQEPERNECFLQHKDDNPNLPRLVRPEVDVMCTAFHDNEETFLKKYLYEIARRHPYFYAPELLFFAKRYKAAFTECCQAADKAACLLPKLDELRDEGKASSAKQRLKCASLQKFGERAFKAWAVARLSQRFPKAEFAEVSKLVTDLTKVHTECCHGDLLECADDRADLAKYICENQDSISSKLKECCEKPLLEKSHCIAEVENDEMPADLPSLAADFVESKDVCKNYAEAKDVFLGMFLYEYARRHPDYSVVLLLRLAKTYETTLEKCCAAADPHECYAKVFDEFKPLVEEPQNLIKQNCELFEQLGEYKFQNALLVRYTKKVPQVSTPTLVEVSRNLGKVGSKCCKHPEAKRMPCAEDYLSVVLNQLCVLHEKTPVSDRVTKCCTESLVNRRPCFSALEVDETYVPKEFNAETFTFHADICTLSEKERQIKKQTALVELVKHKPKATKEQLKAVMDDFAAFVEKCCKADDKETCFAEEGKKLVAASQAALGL
Chain of Keap1/Nrf2 (Homo sapiens) (Q14145 whole entry, looked up, one chain of several): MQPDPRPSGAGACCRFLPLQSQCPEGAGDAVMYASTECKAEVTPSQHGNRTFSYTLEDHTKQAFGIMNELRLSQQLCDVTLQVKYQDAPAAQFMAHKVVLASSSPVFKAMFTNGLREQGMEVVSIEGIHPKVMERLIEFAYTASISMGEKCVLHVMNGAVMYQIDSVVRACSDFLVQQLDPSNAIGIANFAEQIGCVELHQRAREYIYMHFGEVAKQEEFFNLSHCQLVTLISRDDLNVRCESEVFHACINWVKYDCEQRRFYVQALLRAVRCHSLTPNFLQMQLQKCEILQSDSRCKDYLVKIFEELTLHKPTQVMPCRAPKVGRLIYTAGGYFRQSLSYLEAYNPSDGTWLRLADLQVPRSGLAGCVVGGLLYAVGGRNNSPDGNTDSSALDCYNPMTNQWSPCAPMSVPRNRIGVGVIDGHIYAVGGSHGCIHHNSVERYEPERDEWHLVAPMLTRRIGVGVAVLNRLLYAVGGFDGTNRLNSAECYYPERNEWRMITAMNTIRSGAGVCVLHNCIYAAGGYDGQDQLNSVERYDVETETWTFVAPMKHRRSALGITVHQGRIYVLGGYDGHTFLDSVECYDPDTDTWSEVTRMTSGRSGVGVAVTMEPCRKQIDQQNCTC
Chain of Rho-associated protein kinase 2 (O75116 whole entry): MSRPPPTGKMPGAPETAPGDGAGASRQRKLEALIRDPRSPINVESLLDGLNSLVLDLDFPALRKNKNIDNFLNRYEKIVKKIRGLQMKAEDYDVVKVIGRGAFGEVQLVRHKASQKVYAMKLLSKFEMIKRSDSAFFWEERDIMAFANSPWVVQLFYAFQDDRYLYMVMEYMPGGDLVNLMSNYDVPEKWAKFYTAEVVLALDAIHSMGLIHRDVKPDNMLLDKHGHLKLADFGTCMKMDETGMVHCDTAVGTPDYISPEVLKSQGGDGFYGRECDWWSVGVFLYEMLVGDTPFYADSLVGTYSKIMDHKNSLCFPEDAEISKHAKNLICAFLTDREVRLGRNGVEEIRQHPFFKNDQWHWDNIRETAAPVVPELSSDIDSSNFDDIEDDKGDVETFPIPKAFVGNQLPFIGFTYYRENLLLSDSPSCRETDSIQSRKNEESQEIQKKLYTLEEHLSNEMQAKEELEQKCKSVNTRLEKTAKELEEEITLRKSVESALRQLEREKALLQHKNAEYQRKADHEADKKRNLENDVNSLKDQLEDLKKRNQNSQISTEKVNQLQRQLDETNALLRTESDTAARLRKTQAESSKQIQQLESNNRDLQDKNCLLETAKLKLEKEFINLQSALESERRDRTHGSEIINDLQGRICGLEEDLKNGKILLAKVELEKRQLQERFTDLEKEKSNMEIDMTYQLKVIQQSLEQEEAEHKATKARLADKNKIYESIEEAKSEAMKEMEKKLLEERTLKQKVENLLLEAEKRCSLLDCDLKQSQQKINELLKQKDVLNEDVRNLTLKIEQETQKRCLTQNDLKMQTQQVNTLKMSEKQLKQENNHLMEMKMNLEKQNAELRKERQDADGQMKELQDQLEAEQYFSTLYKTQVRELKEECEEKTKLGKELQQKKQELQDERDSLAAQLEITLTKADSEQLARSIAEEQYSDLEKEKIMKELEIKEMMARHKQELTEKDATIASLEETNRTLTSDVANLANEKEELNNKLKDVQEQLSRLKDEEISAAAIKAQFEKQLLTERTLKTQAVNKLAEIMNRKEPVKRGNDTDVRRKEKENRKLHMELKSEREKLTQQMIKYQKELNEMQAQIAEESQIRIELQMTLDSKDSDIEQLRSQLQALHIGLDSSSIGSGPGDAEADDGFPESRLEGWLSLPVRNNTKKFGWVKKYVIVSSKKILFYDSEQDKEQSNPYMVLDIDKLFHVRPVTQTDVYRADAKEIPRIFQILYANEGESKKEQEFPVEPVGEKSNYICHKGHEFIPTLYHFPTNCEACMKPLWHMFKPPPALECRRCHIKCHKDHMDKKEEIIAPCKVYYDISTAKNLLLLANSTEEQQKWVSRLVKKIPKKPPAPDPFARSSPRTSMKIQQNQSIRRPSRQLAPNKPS

Take `O=C(CCc1ccc(O)c(O)c1)N1CCCN(S(=O)(=O)c2cccc3cnccc23)CC1`: the Activity result is “Tde” in data set [1]; “Tde” in data set [3]; “Tde” in data set [7]; “Tde” in data set [8]; “Dde” in data set [9]. The result in [2], in [5], in data set [6], in data set [10], in data set [13] and in data set [14] was Active. Also, the outcome in data set [15], in data set [17], in [18], in data set [19], in data set [20] and in data set [21] was Active. The result in data set [22] was Active. Besides, the KSV at Albumin [4] was 1.68 10^5L/mol. Besides, at Albumin [11], the ka was 7.94 10^5L/mol. Further, the deltaT in data set [12] stood at 0.2 °C. The CLint in data set [16] came to 15.3 µL/min/mg. The Selectivity ratio in the data set filed under Homo sapiens stood at 1.4.
As to `COc1cc(CCC(=O)N2CCN(S(=O)(=O)c3cccc4cnccc34)CC2)ccc1O`, the half-maximal inhibitory concentration (IC50) in [23] is more than 10 µM.
With `O=C(CCc1ccc(O)c(O)c1)N1CCN(S(=O)(=O)c2cccc3cnccc23)CC1`, the Activity entry in data set [9] was “Dde”. In addition, in the data set listed under Homo sapiens, the Selectivity ratio is 46.9.
The like results for `O=C(/C=C/c1ccc(O)c(O)c1)N1CCCN(S(=O)(=O)c2cccc3cnccc23)CC1` were, in that order, “Dde” and 5.2.

Usually IC50 stands for the concentration that inhibits the measured activity by half.
